Bioassay records from PubChem.
Sampled rows, rich in hits. Any-hit rate of the full collection: about 2%.
DAGLB inhibitor: blocks human DAGLB lipase activity. Q8NCG7. HEK293T DAGLB membrane lysate, EnzChek fluorogenic substrate. hit rate 0.059% among 340,000. AID 504411. inhibition, % at 5.17 µM; in the data active = inhibition above about 34%
VLA-4 inh: inhibition in a human VLA-4 binding assay. P13612. VLA-4 expressing cells, ligand binding flow cytometry. inhibition, % (about 7 µM as worked out from the volumes in the protocol). hit rate 0.2% among 330,000. AID 2557; in the data active = inhibition above about 50%
ABCB6 inh 2: inhibitors of human ABC transporter ABCB6 | K562-ABCB6 porphyrin accumulation, flow cytometry, 1 h; stronger effect = lower value | hit rate 0.19% among 360,000 | fluorescence ratio to DMSO, % at 10 µM;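 active = fluorescence ratio to DMSO below 75%, the collection mean minus 3 SD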;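 note: signal is porphyrin accumulated inside mitochondria; lower ratio means ABCB6 inhibition with less porphyrin fluorescence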
Target sequence (Q9NP58 whole entry, looked up): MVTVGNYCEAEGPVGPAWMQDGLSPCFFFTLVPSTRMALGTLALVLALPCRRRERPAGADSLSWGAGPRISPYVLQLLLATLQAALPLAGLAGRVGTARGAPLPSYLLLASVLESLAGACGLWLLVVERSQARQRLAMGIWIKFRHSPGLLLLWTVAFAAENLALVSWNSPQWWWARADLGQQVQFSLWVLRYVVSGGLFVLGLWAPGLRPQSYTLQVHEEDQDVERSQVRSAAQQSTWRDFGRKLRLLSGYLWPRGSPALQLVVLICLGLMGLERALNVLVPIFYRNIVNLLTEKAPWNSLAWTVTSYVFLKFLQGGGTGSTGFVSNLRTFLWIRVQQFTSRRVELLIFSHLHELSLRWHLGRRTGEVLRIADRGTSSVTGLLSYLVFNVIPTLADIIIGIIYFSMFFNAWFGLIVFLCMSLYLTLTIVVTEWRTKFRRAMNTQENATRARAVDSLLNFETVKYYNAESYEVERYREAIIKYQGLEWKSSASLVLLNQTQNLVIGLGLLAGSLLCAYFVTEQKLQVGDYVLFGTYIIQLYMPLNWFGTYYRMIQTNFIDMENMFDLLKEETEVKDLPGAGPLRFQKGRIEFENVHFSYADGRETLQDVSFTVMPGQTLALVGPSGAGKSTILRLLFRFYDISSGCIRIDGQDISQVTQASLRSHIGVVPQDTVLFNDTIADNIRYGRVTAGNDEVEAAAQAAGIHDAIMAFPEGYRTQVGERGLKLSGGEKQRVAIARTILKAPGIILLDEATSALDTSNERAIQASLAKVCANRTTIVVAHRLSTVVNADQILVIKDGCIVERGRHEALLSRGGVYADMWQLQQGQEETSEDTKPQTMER
MT1-MMP act inh: blocks activation of human MT1-MMP; GFP/RFP ratio change, % at 20 µM; HT1080 RFP-PRO-GFP cells, GFP/RFP ratio fluorescence, overnight; percent of plate control window, DMSO zero; P50281; hit rate 0.061% among 360,000;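 active = GFP/RFP ratio change of at least 30% with cell ATP level not reduced by more than half and red fluorescence within 50% of control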
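Material: RFP-PRO-GFP reporter HT1080 cells. Dosing: single-point 20 µM compound, 1% DMSO. Controls: DMSO and RFP-L50D-GFP cell wells. Timing: cells overnight before dosing, compound overnight, 37 °C, 5% CO2. Measure: GFP/RFP fluorescence ratio.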
Exocytosis inh: blocks lytic granule exocytosis; TALL-104 LAMP-1 surface exposure, flow cytometry; cells stimulated with thapsigargin and PMA; inhibition, % at 10 µM; hit rate 0.66% among 360,000;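 active = inhibition above about 55%, limit read from the data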
FGF22 binding: FGF22 (human) thermal shift binding | Q9HCT0 | recombinant FGF22 thermal shift, SYPRO orange fluorescence; percent of sucrose octasulfate shift, DMSO zero | activity (Tm shift, normalised), % at 9.99 µM | hit rate 1.5% among 340,000 | AID 651658;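 active = mean Tm shift, scaled 0 neutral to 100 positive control, at about 1.3% or above, every replicate too, limit read from the data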
Of the large screens only hits and unclear results are named; the others gave an inactive call.

Cc1ccc(S(=O)(=O)Nc2ccc3c(c2)C(=O)N([C@H](C)CO)C[C@H](C)[C@H](CN(C)Cc2ccc(C(=O)O)cc2)O3)cc1	none (no result: DAGLB inhibitor, VLA-4 inh, ABCB6 inh 2, MT1-MMP act inh, Exocytosis inh)
CCCCN(CCCC)Cc1ccc(C(=O)NNC(=O)Nc2ccc(Cl)cc2)o1	none
N#CC(=C1Nc2ccccc2N1)S(=O)(=O)c1ccccc1	FGF22 binding 43
CC(CC(=O)OCC(=O)NC1CCS(=O)(=O)C1)c1ccccc1 (centres undefined)	FGF22 binding 43
CC(Oc1ccccc1)C(=O)Nc1nc(-c2ccccn2)cs1 (centres undefined)	none (no result: VLA-4 inh)
CCOc1ccccc1-n1c(SCC(=O)N2CCCc3ccccc32)nnc1-c1cccnc1	none (no result: FGF22 binding)
COC(=O)C(CC#Cc1ccc2c(c1)[C@]1(C(=O)N2)[C@H](C(=O)NC[C@H](O)c2ccccc2)[C@H]2C(=O)O[C@H](c3ccccc3)[C@H](c3ccccc3)N2[C@@H]1c1ccccc1OCCO)C(=O)OC	none (no result: DAGLB inhibitor, VLA-4 inh, ABCB6 inh 2, MT1-MMP act inh, Exocytosis inh)
Cc1ccc(CNC(=O)COC(=O)c2cccnc2Cl)cc1	FGF22 binding 43.3
COc1cccc2cc(C(=O)Nc3ccc(F)cc3)c(=Nc3ccc(C(=O)O)cc3)oc12	FGF22 binding 43
C[C@H](CO)N1C[C@H](C)[C@H](CN(C)S(=O)(=O)c2ccsc2)OCc2ccccc2-c2ccccc2C1=O	none (no result: DAGLB inhibitor, VLA-4 inh, ABCB6 inh 2, MT1-MMP act inh, Exocytosis inh)
CCNc1ccc(C(=O)OCC(=O)N(Cc2ccccc2)C(C)(C)C)cc1[N+](=O)[O-]	FGF22 binding 43
CCN(CC)CCNC(=O)c1ccc(Sc2ccc(C)cc2)c(NC(C)=O)c1	none
Cc1cccc(N=N/C(=C\O)C(=O)c2ccc(Br)cc2)c1	Exocytosis inh 101
O=C(Nc1nc(-c2ccc(Cl)s2)cs1)c1ccco1	none
O=S(=O)(NC1CCCCC1Oc1ccccc1)c1ccc(Cl)cc1 (centres undefined)	FGF22 binding 44
Cc1ccc(S(=O)(=O)N(C)C[C@@H]2Oc3ccc(NC(=O)Nc4c(C)noc4C)cc3CC(=O)N([C@@H](C)CO)C[C@H]2C)cc1	none (no result: DAGLB inhibitor, VLA-4 inh, ABCB6 inh 2, MT1-MMP act inh, Exocytosis inh)
CC(C)CCN1CCN(Cc2ccc3nsnc3c2)CC1CCO (centres undefined)	none (no result: FGF22 binding)
Cc1cc(C)c(NS(=O)(=O)c2ccccc2)c(C)n1	FGF22 binding 43 (no result: VLA-4 inh)
Cc1c(Cl)cnc(NC(=O)COC(=O)CCC(=O)c2cccs2)c1Cl	FGF22 binding 43.2 (no result: VLA-4 inh)
CC1=C/C(=C(/c2ccc(O)c(C)c2)c2ccccc2S(=O)(=O)O)C=CC1=O	none
Cc1[nH]nc(N2CCCCC2)c1[N+](=O)[O-]	none (no result: FGF22 binding)
Cn1cnc(S(=O)(=O)N[C@@H]2CC[C@H](CC(=O)NCC3CC3)O[C@H]2CO)c1	none (no result: DAGLB inhibitor, VLA-4 inh, ABCB6 inh 2, MT1-MMP act inh, Exocytosis inh)
CC(C)(C)C(O)CN1CCCC1 (centres undefined)	FGF22 binding 44
CC(C)NC(=O)Nc1ccc2c(c1)CC(=O)N([C@H](C)CO)C[C@@H](C)[C@@H](CN(C)C(=O)Nc1ccc(F)cc1)O2	none (no result: DAGLB inhibitor, VLA-4 inh, ABCB6 inh 2, MT1-MMP act inh, Exocytosis inh)
CC1CC2(CCCC2)Nc2ccc(F)cc21 (centres undefined)	none
Cc1c(Nc2cc(Cl)c3nonc3c2[N+](=O)[O-])c(=O)n(-c2ccccc2)n1C	ABCB6 inh 2 38 (no result: VLA-4 inh)
C=CCNC(=O)CC1C(=O)NCCN1Cc1ccc(-c2ccccc2)cc1 (centres undefined)	FGF22 binding 43
COCC(=O)Nc1ccc2c(c1)OC[C@@H](C)N(CCc1ccccc1)C[C@@H](C)[C@H](OC)CN(C)C2=O	none (no result: DAGLB inhibitor, VLA-4 inh, ABCB6 inh 2, MT1-MMP act inh, Exocytosis inh)
CC[C@@H]1C=C(C(=O)O)[C@H](c2ccc(C#N)cc2)N1S(=O)(=O)c1ccc(C)cc1	none
Cc1noc(C)c1S(=O)(=O)Nc1ccc2c(c1)C(=O)N([C@H](C)CO)C[C@H](C)[C@@H](CN(C)C(=O)Nc1ccccc1)OCCCC[C@@H](C)O2	none (no result: DAGLB inhibitor, VLA-4 inh, ABCB6 inh 2, MT1-MMP act inh, Exocytosis inh)
CCCc1cc(=O)[nH]c2nnc(SCC(=O)Nc3ccc4c(c3)OCCO4)n12	none
COc1ccccc1CC(=O)c1ccccc1OC	FGF22 binding 43 (no result: VLA-4 inh)
Cc1ccccc1CN1N=C(/C=C/c2ccccc2)CCC1=O	FGF22 binding 45
COc1ccc(CCNC(=O)CCCNC(=O)Cn2cnc3sc(C)c(C)c3c2=O)cc1OC	FGF22 binding 44
COc1ccc(Cc2c(C(C)(C)C)nc3c(C)cc(Br)cn23)c(C)c1	FGF22 binding 44 (no result: DAGLB inhibitor, VLA-4 inh)
Cc1nccn1-c1c2c(c(C#N)c3nc4ccccc4n13)CCCC2	none (no result: VLA-4 inh)
O=C(Nc1ccccc1F)N1C[C@H]2[C@@H](c3ccccc31)[C@@H](CO)N2C(=O)C1CCCC1	none (no result: DAGLB inhibitor, VLA-4 inh, ABCB6 inh 2, MT1-MMP act inh, Exocytosis inh)
COc1cc(OC)c(NC2c3ccccc3C(=O)N2c2cc(C)ccn2)cc1Cl (centres undefined)	FGF22 binding 3.4
COc1cccc(NC(=O)N[C@H]2CC[C@H](CC(=O)NCc3ccncn3)O[C@@H]2CO)c1	none (no result: DAGLB inhibitor, VLA-4 inh, ABCB6 inh 2, MT1-MMP act inh, Exocytosis inh)
O=C(Nc1cccc(Cl)c1)N1C[C@H]2[C@@H](c3ccccc31)[C@H](CO)N2Cc1ccccc1Cl	FGF22 binding 84 (no result: DAGLB inhibitor, VLA-4 inh, ABCB6 inh 2, MT1-MMP act inh, Exocytosis inh)
O=C(Nc1cc(Cl)ccc1-n1cncn1)c1cncc(Br)c1	none (no result: FGF22 binding)
CC(=O)Nc1ccc(NC(=O)CSc2nnc(-c3ccco3)o2)cc1	FGF22 binding 44
NNc1ccccc1C(F)(F)F	FGF22 binding 43.3 (no result: VLA-4 inh)
Cc1nc(SCCOc2ccccc2)[nH]c(=O)c1Cc1ccccc1	FGF22 binding 43.5
C/C=C(/C)C(=O)O[C@@H]1[C@H](OC(C)=O)c2c(ccc3ccc(=O)oc23)OC1(C)C	Exocytosis inh 60.9
COc1nccnc1NS(=O)(=O)c1ccc(NC(=O)c2cccc(C)c2)cc1	FGF22 binding 43.4
COC(=O)C1CC(O)CN1C(=O)Nc1cccc(C(F)(F)F)c1 (centres undefined)	FGF22 binding 43
COc1ccc(OC)c2[nH]c(C(=O)N/N=C/c3ccccc3O)cc12	none
O=C(CN1CCC(C(=O)c2cccc(F)c2)CC1)NCc1cccs1	FGF22 binding 43
Cc1ccc([C@H]2C(C(=O)O)=C[C@@H](C(C)(C)C)N2S(=O)(=O)c2ccc(C)cc2)cc1	none
O=C(NC[C@@H]1[C@@H](c2ccccc2)[C@@H](CO)N1C(=O)Cc1cccnc1)C1CC1	none (no result: DAGLB inhibitor, VLA-4 inh, ABCB6 inh 2, MT1-MMP act inh, Exocytosis inh)
CC(C)CCNC(=O)c1ccc2c(c1)ncn2C1CCCC1	FGF22 binding 45
Oc1nc(-c2ccc(Br)cc2)n2ccncc12	FGF22 binding 43.3
COc1cc(NC(=O)Cc2c(C(=O)O)n(C)c3ccccc23)cc(OC)c1OC	FGF22 binding 42.9
C[C@@H](O)C#Cc1ccc([C@H]2[C@H]3CN(C(=O)c4ccc(F)cc4)CCCCN3[C@H]2CO)cc1	none (no result: DAGLB inhibitor, VLA-4 inh, ABCB6 inh 2, MT1-MMP act inh, Exocytosis inh)
COCC(C)n1c(SCC(=O)NC(=O)NCc2ccccc2)nc2ccccc2c1=O (centres undefined)	FGF22 binding 44.4
